# Structures can show the parent of a compound that is named as a salt. Where two headings read alike, the source gives them in different places.
# Experiments:
# [1] = under physiological conditions; cited from earlier work
# [2] = assay type: in vivo, human; details: for half-life / AUC(0-t) / Cmax / Tmax: human, plasma, 4 mg; for half-life: oral, Geometric mean (%CV) terminal half-life, N = 4; for AUC(0-t) / Cmax / Tmax: po, single 4-mg oral dose, n = 15; for AUC(0-t): Geometric mean AUC0-216 (%CV); for Cmax: Geometric mean Cmax (%CV); for Tmax: Median Tmax (range)
# How it was run: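 Randomized 2-period, 2-sequence crossover: 4-mg immediate-release capsule on day 1 and day 15, either fasted (~10 h overnight) or fed (high-fat meal begun ≥30 min predose), alternating between periods; no food 4 h postdose. Plasma sampled predose to 216 h, LC-MS/MS (linear 0.5–500 ng/mL). Noncompartmental parameters; log AUC0-216 and Cmax by ANOVA (treatment, sequence, period fixed; patient-within-sequence random), back-transformed LS-mean ratios with 90% CIs.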
# [3] = cited from earlier work
# [4] = ref Takeda, data on file; cited from earlier work
# [5] = Safety and tolerability; assay type: in vivo, human
# How it was run: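 Adverse events recorded throughout treatment and up to 30 days after last dose or start of subsequent antineoplastic therapy, graded by NCI CTCAE v4.03. Safety population comprised all patients given at least 1 dose of test compound (single 4-mg oral doses on days 1 and 15, fasted/fed crossover).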
# [6] = ref Takeda, data on file; cited from earlier work; remark: listed apart in the source
# [7] = Biopharmaceutics Classification System; assay type: physicochemical; details: from solubility and permeability
# [8] = healthy volunteers and patients with advanced solid tumors; cited from earlier work
# [9] = fed vs fasted, ANOVA on log-transformed values
smiles,measurement,setting,value
CC(C)C[C@H](NC(=O)CNC(=O)c1cc(Cl)ccc1Cl)B1OC(=O)C(CC(=O)O)(CC(=O)O)O1 [ixazomib citrate],"Hydrolysis to the biologically active boronic acid, ixazomib",[1],rapid hydrolysis
CC(C)C[C@H](NC(=O)CNC(=O)c1cc(Cl)ccc1Cl)B(O)O [ixazomib],Ratio of period 2 AUC to period 1 AUC (period effect),"[2]; ANOVA analysis, period 2 (day 15) vs period 1 (day 1)",2.21
same,Delay of median Tmax under fed conditions compared with fasted state,[2]; fed vs fasted,approximately 3 hours
same,Reduction in peak plasma concentration (Cmax),[2]; fed vs fasted,69%
same,Reduction in total systemic exposure (AUC),[2]; fed vs fasted,28%
same,Least-squares geometric mean ratio (90%CI) of AUC0-216 (test/reference),[2]; [9],0.72 (0.58‐0.89)
same,Least-squares geometric mean ratio (90%CI) of Cmax (test/reference),[2]; [9],0.31 (0.21‐0.45)
same,half-life,"[2]; day 1, fasted",189 h
same,half-life,"[2]; day 1, fed",198 h
same,AUC(0-t),[2]; fasted (reference),1470 ng·h/mL
same,AUC(0-t),[2]; fed (test),999 ng·h/mL
same,Cmax,[2]; fasted (reference),77 ng/mL
same,Cmax,[2]; fed (test),22.8 ng/mL
same,Tmax,"[2]; fasted (reference), immediate-release capsule",1.02 h
same,Tmax,"[2]; fed (test, high-calorie high-fat meal)",4 h
same,Absolute oral bioavailability,"[3]; 226 adult cancer patients, immediate-release capsules, estimated",60%
same,Dose and time dependence of PK,[3],dose‐ and time‐independent PK
same,Permeability,[4],moderate
same,On-study deaths considered related to ixazomib,[5]; 3 on-study deaths,None
same,"Drug-related, reversible grade 1 peripheral neuropathy",[5]; 24 patients,1 case
same,Patients with TEAEs resulting in dose reduction,[5]; 24 patients,4%
same,Patients with any-grade drug-related TEAEs,[5]; 24 patients,83%
same,Patients with any-grade drug-related fatigue,[5]; 24 patients,25%
same,Patients with any-grade drug-related nausea,[5]; 24 patients,50%
same,Patients with any-grade drug-related vomiting,[5]; 24 patients,58%
same,Patients with at least 1 grade ≥3 TEAE,[5]; 24 patients,54%
same,Patients with at least 1 grade ≥3 drug-related TEAE,[5]; 24 patients,21%
same,Patients with drug-related serious AE,[5]; 24 patients,8%
same,Patients with grade ≥3 drug-related anemia,[5]; 24 patients,8%
same,Patients with grade ≥3 drug-related dehydration,[5]; 24 patients,4%
same,Patients with grade ≥3 drug-related fatigue,[5]; 24 patients,4%
same,Patients with grade ≥3 drug-related peripheral edema,[5]; 24 patients,4%
same,Patients with grade ≥3 drug-related vomiting,[5]; 24 patients,4%
same,Patients with vomiting leading to dose modification,[5]; 24 patients,8%
same,AE leading to discontinuation,[5]; safety population N = 24,7 (29) n (%)
same,Any AE,[5]; safety population N = 24,24 (100) n (%)
same,Any drug-related AE,[5]; safety population N = 24,20 (83) n (%)
same,Any drug-related grade ≥3 AE,[5]; safety population N = 24,5 (21) n (%)
same,Any drug-related serious AE,[5]; safety population N = 24,2 (8) n (%)
same,Any grade ≥3 AE,[5]; safety population N = 24,13 (54) n (%)
same,Any serious AE,[5]; safety population N = 24,12 (50) n (%)
same,Any-grade drug-related AE: anemia,[5]; safety population N = 24,4 (17) n (%)
same,Any-grade drug-related AE: asthenia,[5]; safety population N = 24,2 (8) n (%)
same,Any-grade drug-related AE: chills,[5]; safety population N = 24,2 (8) n (%)
same,Any-grade drug-related AE: constipation,[5]; safety population N = 24,2 (8) n (%)
same,Any-grade drug-related AE: decreased appetite,[5]; safety population N = 24,3 (13) n (%)
same,Any-grade drug-related AE: diarrhea,[5]; safety population N = 24,3 (13) n (%)
same,Any-grade drug-related AE: fatigue,[5]; safety population N = 24,6 (25) n (%)
same,Any-grade drug-related AE: nausea,[5]; safety population N = 24,12 (50) n (%)
same,Any-grade drug-related AE: thrombocytopenia,[5]; safety population N = 24,2 (8) n (%)
same,Any-grade drug-related AE: vomiting,[5]; safety population N = 24,14 (58) n (%)
same,Any-grade drug-related AE: weight loss,[5]; safety population N = 24,4 (17) n (%)
same,Grade ≥3 drug-related AE: anemia,[5]; safety population N = 24,2 (8) n (%)
same,Grade ≥3 drug-related AE: dehydration,[5]; safety population N = 24,1 (4) n (%)
same,Grade ≥3 drug-related AE: fatigue,[5]; safety population N = 24,1 (4) n (%)
same,Grade ≥3 drug-related AE: peripheral edema,[5]; safety population N = 24,1 (4) n (%)
same,Grade ≥3 drug-related AE: vomiting,[5]; safety population N = 24,1 (4) n (%)
same,On-study deaths,[5]; safety population N = 24,3 (13) n (%)
same,Any-grade drug-related AE: rash,"[5]; safety population N = 24, includes follicular rash, intermittent dark skin lesion, macular rash, maculopapular rash, pruritus",5 (21) n (%)
same,Solubility,[6],highly soluble
same,Biopharmaceutics Classification System (BCS) class,[7],class 3
CS(=O)(=O)CCNCc1ccc(-c2ccc3ncnc(Nc4ccc(OCc5cccc(F)c5)c(Cl)c4)c3c2)o1 [lapatinib],Change in bioavailability when administered with a high-fat breakfast,[8],large increases
